The target of experiment [1] is T1, Aldo-keto reductase family 1 member C3 (Homo sapiens, UniProt P42330).
T1 sequence (P42330 whole entry): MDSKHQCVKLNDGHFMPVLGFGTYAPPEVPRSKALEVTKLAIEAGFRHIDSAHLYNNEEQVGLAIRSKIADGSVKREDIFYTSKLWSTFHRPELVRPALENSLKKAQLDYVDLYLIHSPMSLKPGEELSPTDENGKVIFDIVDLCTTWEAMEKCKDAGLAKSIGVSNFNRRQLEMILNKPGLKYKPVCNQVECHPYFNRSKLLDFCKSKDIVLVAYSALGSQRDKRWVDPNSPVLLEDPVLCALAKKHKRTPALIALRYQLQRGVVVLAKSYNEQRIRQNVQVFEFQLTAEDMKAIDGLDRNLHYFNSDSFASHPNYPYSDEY
Kind of experiment: Inhibition of human recombinant AKR1C3 using S-tetralol as substrate assessed as reduction in NADP+-dependent S-tetralol oxidation preincubated for 10 mins followed by protein addition by fluorometric assay.

For experiment [2], the target named is T2, Aldo-keto reductase family 1 member C2 (Homo sapiens, UniProt P52895).
T2 sequence (P52895 whole entry): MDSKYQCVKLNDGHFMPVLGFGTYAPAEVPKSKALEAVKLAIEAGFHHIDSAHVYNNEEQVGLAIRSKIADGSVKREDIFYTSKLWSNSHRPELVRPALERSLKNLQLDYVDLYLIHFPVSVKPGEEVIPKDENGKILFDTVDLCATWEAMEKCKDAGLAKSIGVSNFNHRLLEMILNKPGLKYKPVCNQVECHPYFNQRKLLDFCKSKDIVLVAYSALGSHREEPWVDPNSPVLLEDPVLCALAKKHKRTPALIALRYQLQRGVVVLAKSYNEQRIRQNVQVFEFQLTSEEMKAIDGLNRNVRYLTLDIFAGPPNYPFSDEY
Kind of experiment: Inhibition of human recombinant AKR1C2 using S-tetralol as substrate assessed as reduction in NADP+-dependent S-tetralol oxidation preincubated for 10 mins followed by protein addition by fluorometric assay.

For experiment [3], the target named is T3, Prostaglandin G/H synthase 2 (Homo sapiens, UniProt P35354).
T3 sequence (P35354 whole entry): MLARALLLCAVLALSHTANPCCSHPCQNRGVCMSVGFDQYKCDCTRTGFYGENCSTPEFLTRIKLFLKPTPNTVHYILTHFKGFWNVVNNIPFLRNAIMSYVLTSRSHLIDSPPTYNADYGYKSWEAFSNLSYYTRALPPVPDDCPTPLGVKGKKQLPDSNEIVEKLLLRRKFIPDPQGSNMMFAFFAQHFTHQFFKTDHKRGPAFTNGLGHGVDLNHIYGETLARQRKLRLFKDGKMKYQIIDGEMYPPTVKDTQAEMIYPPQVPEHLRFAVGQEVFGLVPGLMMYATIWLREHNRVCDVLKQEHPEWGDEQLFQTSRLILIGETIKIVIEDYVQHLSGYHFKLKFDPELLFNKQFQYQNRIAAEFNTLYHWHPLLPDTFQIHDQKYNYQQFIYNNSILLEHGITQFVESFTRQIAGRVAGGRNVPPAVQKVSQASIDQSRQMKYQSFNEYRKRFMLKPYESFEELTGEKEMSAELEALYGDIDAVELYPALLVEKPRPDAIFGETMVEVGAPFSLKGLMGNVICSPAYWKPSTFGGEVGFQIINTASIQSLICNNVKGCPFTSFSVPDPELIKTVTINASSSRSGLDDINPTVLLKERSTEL
Nature of the experiment: Inhibition of COX2 (unknown origin) using arachidonic acid as substrate assessed as […] by measuring TMPD oxidation preincubated for 5 mins followed by substrate/TMPD addition measured for 5 mins by colorimetric assay. Particulars: for pIC50: read-out: IC50.

For experiment [4], the target named is T4, Prostaglandin G/H synthase 1 (Ovis aries) (UniProt P05979).
T4 sequence (whole entry): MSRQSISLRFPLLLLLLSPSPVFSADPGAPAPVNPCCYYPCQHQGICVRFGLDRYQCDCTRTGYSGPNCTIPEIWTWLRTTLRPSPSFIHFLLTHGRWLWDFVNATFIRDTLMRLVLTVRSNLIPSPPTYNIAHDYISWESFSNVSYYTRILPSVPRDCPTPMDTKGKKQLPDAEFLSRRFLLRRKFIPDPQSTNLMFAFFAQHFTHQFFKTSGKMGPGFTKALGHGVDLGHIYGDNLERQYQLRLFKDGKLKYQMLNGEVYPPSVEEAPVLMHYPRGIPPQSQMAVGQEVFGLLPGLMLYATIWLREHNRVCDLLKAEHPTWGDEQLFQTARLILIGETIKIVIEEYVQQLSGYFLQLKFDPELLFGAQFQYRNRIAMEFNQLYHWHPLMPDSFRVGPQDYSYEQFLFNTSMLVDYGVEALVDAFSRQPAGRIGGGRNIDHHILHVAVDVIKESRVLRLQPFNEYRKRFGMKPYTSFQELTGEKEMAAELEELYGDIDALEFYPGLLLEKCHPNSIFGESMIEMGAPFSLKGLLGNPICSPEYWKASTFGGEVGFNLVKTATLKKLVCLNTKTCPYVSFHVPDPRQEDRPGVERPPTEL
Conditions: 100 uM.

Experiment [5] addresses T5, Androgen receptor (Homo sapiens) (UniProt P10275).
T5 sequence (whole entry): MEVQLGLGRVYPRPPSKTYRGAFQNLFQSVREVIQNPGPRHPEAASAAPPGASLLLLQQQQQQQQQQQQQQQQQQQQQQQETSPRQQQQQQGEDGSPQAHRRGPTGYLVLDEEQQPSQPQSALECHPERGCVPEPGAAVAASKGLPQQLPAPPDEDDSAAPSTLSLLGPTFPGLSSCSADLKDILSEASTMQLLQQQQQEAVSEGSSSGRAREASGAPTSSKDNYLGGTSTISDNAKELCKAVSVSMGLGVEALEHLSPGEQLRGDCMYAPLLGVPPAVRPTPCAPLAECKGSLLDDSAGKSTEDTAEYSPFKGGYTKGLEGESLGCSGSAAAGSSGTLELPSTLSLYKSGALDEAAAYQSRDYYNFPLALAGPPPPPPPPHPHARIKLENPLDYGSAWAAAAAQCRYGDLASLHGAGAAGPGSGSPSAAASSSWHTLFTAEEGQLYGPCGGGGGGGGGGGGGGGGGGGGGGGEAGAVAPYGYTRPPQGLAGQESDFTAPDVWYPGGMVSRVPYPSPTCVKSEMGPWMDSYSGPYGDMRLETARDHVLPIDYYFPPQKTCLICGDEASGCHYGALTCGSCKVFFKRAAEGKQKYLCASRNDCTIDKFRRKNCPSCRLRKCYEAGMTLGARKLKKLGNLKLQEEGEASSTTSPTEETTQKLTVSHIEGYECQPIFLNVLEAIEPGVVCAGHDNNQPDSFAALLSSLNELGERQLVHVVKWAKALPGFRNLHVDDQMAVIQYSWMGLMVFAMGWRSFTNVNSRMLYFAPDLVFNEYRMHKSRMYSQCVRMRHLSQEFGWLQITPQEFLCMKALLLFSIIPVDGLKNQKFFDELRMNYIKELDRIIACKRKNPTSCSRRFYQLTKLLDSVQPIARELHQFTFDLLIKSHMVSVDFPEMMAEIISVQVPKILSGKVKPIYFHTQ
Kind of experiment: Effect on 5alpha-DHT-induced activation of AR (unknown origin) expressed in human HeLa13 cells at 10 uM incubated for 20 hrs by luciferase reporter gene assay. Format: cell-based. Put shortly: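 HeLa13 cells stably carrying AR and an androgen-response-element luciferase reporter were grown 48 h in phenol-red-free medium with 5% charcoal-stripped FBS. They were plated for 6–7 h, then given fresh medium with 5α-DHT (1 nM in methods; increasing concentrations also tested) plus inhibitor. Luciferase was read after 20 h, as fold induction over untreated cells.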
On the technique in general: Reporter assays use an easily measured gene product as a stand-in for the process of interest.

In experiment [6] the target is T6, Prostaglandin G/H synthase 1 (Ovis aries, UniProt P05979).
T6 sequence (P05979 whole entry): T4 sequence (whole entry)
Kind of experiment: Inhibition of COX1 in ram seminal vesicles using arachidonic acid as substrate assessed as reduction in […] by measuring TMPD oxidation preincubated for 5 mins followed by substrate/TMPD addition measured for 5 mins by colorimetric assay.

Experiment [7] has as its target T7, Prostaglandin G/H synthase 2 (Homo sapiens) (UniProt P35354).
T7 sequence (whole entry): T3 sequence (P35354 whole entry)
Nature of the experiment: Inhibition of COX2 (unknown origin) using arachidonic acid as substrate assessed as reduction in […] by measuring TMPD oxidation at 10 uM preincubated for 5 mins followed by substrate/TMPD addition measured for 5 mins by colorimetric assay.

pIC50: −log10 of the molar value. Active and inactive are the calls of the source. The rule behind the calls is not given here.

Take `CSc1ccc2cc([C@H](C)C(=O)O)ccc2c1`: the values for the negative-log IC50 (pIC50) in experiment [1] and in experiment [2] were 7.15 and 5.87, respectively.

For the compound `COc1ccc2cc([C@@H](C)C(=O)O)ccc2c1`, the pIC50 in experiment [2] was 5.56; in experiment [3], < 4.60. For the same compound, the inhibition in experiment [4] is < 20%.

Take `CC[C@@H](C(=O)O)c1ccc2cc(OC)ccc2c1`: in experiment [3], the IC50 result was “Not Active”. Besides, in experiment [5], the outcome was inactive.

With `CC[C@H](C(=O)O)c1ccc2cc(OC)ccc2c1`, the pIC50 in experiment [1] is 6.92; in experiment [2], 5.76; in experiment [6], 5.71. Also, in experiment [3], the IC50 result is “Not Active”.

On to `CCC(C(=O)O)c1ccc2cc(OC)ccc2c1` (racemic), for which the values for the pIC50 in experiment [1] and in experiment [2] were 6.92 and 5.12, respectively. Besides, the inhibition entry in experiment [7] was “inactive”.

Regarding `CCc1ccc2cc(C(C)C(=O)O)ccc2c1` (racemic), the values for the pIC50 in experiment [1] and in experiment [2] were 6.92 and 5.72, respectively.

For `CCC(C(=O)NS(C)(=O)=O)c1ccc2cc(OC)ccc2c1` (racemic), the figures for the pIC50 in experiment [1] and in experiment [2] were 5.22 and 4.47, respectively.

`CCOc1ccc2cc(C(C)C(=O)O)ccc2c1` (racemic): the pIC50 in experiment [1] is 7.00; in experiment [2] it was 5.62.

Turning to `CSc1ccc2cc(C(C)C(=O)O)ccc2c1` (racemic), the pIC50 in experiment [1] was 7.22; in experiment [2], 5.82.

For the compound `COc1ccc2cc([C@H](C)C(=O)O)ccc2c1` [NAPROXEN], the pIC50 in experiment [3] was 6.05.

By pIC50 is commonly meant the IC50 on a negative log10 scale, so that one unit is a factor of ten. Usually inhibition stands for the relative decrease from the control value, in per cent.

Source of the values: ChEMBL document CHEMBL4428055 (J Med Chem, 2016).
